Assay results taken from ChEMBL document CHEMBL4190338, “1-Benzyl-3-aryl-2-thiohydantoin Derivatives as New Anti-Trypanosoma brucei Agents: SAR and in Vivo Efficacy” (ACS Med Chem Lett, 2017).
≈ marks a conversion by molar mass, not a printed value.

What was measured:
[1] = system: Trypanosoma brucei brucei; assay: Antitrypanosomal activity against Trypanosoma brucei brucei BF427 measured after 48 hrs by Alamar blue assay; assay type: functional, organism-based; conditions: BF427, 48 h
Procedure, shortened: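 Bloodstream T. brucei BF427 cultured in HMI-9 medium. Exposed to serial 3-fold compound dilutions in triplicate, read with Alamar Blue at 48 h. Pentamidine isethionate control in every assay.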

[2] = Cytotoxicity against human CRL8155 cells assessed as growth inhibition after 48 hrs by Alamar blue assay; assay type: cell-based
Procedure, shortened: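 Serial 3-fold dilutions in quadruplicate, 48 h, AlamarBlue read-out. Inhibition relative to untreated cells after subtracting a 50 µM quinacrine background. EC50 by nonlinear regression.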

[3] = Protein binding in Swiss Webster mouse plasma at 2 uM after 8 hrs by microdialysis based liquid chromatography/tandem mass spectrometric analysis; assay type: ADME, cell-free
Procedure, shortened: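 Compound at 2 µM in 50% pooled female Swiss Webster mouse plasma (lithium heparin) with 10X PBS, dialysed against blank 10X PBS in triplicate chambers of a microdialysis device. Incubation at 37 °C, 5% CO2 overnight or ≥8 h with shaking. Centrifuged 3000 rcf 15 min; supernatants concentrated, LC-MS/MS. Propranolol control.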

[4] = system: Mus musculus; assay: AUC in mouse at 50 mg/kg, po administered as single dose measured 24 hrs post dose by liquid chromatography/tandem mass spectrometric analysis; assay type: ADME, organism-based; conditions: in vivo
Procedure, shortened: (§1)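 Single oral dose of 50 mg/kg to mice in Phosal 53 MCT (60%)/PEG400 (30%)/ethanol (10%). Tail blood collected at 0.5, 1, 2, 4, 6, 8 and 24 h post dose and spotted onto DMPK cards. Punched dried blood spot disks extracted with acetonitrile, quantified by LC-MS/MS.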

[5] = system: Trypanosoma brucei rhodesiense; assay: Antitrypanosomal activity against trypomastigote form of Trypanosoma brucei rhodesiense STIB900 infected in mouse assessed as cure rate at 50 mg/kg administered via oral gavage bid from day 2 to 5 post infection measured 3 times per week for first month and weekly up to 60 days by microscopic method relative to control; assay type: functional
[6] = Ratio of drug level in mouse brain to plasma at 5 mg/kg, ip administered as single dose measured 1 hr post dose by liquid chromatography/tandem mass spectrometric analysis; assay type: ADME, organism-based
Procedure, shortened: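 Single IP injection of 5 mg/kg in 5% DMSO/7% Tween80/3% EtOH in 0.9% saline. At 1 h, plasma and brains collected; brains homogenized in water. Vehicle-injected mice (n=3) supplied matrix for standard curves. LC-MS/MS quantitation, with brain levels corrected for 3% v/w residual blood.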

[7] = system: Mus musculus; assay: Cmax in mouse at 50 mg/kg, po administered as single dose measured 24 hrs post dose by liquid chromatography/tandem mass spectrometric analysis; assay type: ADME, organism-based; parameters: dose 50 mg/kg, route oral; conditions: in vivo; procedure, shortened: as §1
[8] = Solubility in phosphate buffered saline at pH 7.4 at 50 uM incubated overnight by liquid chromatography/tandem mass spectrometric analysis; assay type: physicochemical; conditions: buffer, pH 7.4, 50 µM
Procedure, shortened: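 Compound at 50 µM in 1X PBS adjusted to pH 7.4, shaken overnight at 37 °C, then centrifuged 13500 rpm for 15 min at room temperature. Duplicate supernatant aliquots analysed by LC-MS/MS.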

[9] = Half life in mouse liver microsomes at 1.5 uM by liquid chromatography/tandem mass spectrometric analysis; assay type: ADME, microsome
Procedure, shortened: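 Pooled mouse liver microsomes at 0.5 mg/ml with compound at 1.5 µM final, in duplicate. Quenched with acetonitrile at 0, 5, 10, 15, 30 and 60 min, analysed by LC-MS/MS. Testosterone and dextromethorphan run as controls.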

[10] = target: Cytochrome P450 3A4 (Homo sapiens, UniProt P08684); assay: Inhibition of CYP3A4 (unknown origin); assay type: ADME
Cytochrome P450 3A4, sequence (P08684 whole entry): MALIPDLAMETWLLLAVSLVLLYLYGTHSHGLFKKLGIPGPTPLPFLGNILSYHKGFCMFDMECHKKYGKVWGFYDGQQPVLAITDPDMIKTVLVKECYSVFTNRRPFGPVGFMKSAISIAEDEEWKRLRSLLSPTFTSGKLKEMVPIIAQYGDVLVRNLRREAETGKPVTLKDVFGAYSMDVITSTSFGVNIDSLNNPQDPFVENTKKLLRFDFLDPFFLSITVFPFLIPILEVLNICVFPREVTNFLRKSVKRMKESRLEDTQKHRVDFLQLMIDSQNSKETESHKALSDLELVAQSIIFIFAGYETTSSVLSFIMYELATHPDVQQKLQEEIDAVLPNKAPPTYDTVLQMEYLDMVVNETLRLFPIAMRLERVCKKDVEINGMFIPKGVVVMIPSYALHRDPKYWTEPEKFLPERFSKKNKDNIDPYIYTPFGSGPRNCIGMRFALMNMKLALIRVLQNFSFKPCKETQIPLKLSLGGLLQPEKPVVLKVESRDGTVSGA

| EC50 [1] [µM] | SMILES | CC50 [2] [µM] | other results |
| --- | --- | --- | --- |
| 0.033 | COc1ccc(N2C(=O)CN(Cc3ccc(F)cc3F)C2=S)cc1OC | > 50 |  |
| 0.555 | COc1ccc(N2C(=O)CN(Cc3ccc(F)cc3[N+](=O)[O-])C2=S)cc1OC | > 50 |  |
| 0.01 | O=C1CN(Cc2ccc(F)cc2F)C(=S)N1c1ccc(N2CCCC2)c(Cl)c1 | > 50 |  |
|  | CC(C)NCC(O)COc1cccc2ccccc12 (centres undefined) [PROPRANOLOL] |  | PPB [3]: 91.7% |
| 0.346 | COc1ccc(N2C(=O)CN(Cc3ccccc3)C2=S)cc1Cl |  |  |
| 0.006 | COc1cc(N2C(=O)CN(Cc3ccc(F)cc3F)C2=S)ccc1N(C)C | > 50 |  |
| 0.003 to 0.0032 | CN(C)c1ccc(N2C(=O)CN(Cc3ccc(F)cc3)C2=S)cc1Cl | 39 | AUC [4]: 1376 µmol·min/L; Activity [5]: 100%; BPR [6]: 0.74; Cmax [7]: 2100 nM; solubility [8]: 2.1 µM (≈ 0.794 µg/mL); t1/2 [9]: 15 min; PPB [3]: 88.8% |
| > 10 | COc1ccc(Cl)cc1N1C(=O)CN(Cc2ccccc2)C1=S |  |  |
| > 20 | O=C1CN(Cc2ccccc2)C(=S)N1c1ccccc1Cl |  |  |
| 0.002 | CN(C)c1ccc(N2C(=O)CN(Cc3ccc(F)cc3Cl)C2=S)cc1Cl | > 50 |  |
| 0.004 | CN(C)c1ccc(N2C(=O)CN(Cc3ccc(F)cc3F)C2=S)cc1Cl | > 50 |  |
| > 10 | O=C1CN(Cc2ccccc2)C(=S)N1c1ccc(Cl)cc1 |  |  |
| 17.8 | COc1ccc(N2C(=O)CN(Cc3ccc(C#N)cc3)C2=S)cc1Cl |  |  |
| 0.968 | COc1ccc(N2C(=O)CN(Cc3cccc(F)c3)C2=S)cc1Cl |  |  |
| 0.115 | COc1ccc(N2C(=O)CN(Cc3ccc(F)c(F)c3)C2=S)cc1OC | > 50 |  |
| > 10 | CC(=O)c1ccc(N2C(=O)CN(Cc3ccccc3)C2=S)cc1 |  |  |
| 0.014 | COc1ccc(N2C(=O)CN(Cc3ccc(F)cc3Cl)C2=S)cc1OC | 36.8 |  |
| > 20 | COc1ccc(N2C(=O)CN(Cc3ccc(F)c(C#N)c3)C2=S)cc1Cl |  |  |
| > 10 | O=C1CN(Cc2ccccc2)C(=S)N1c1ccccc1 |  |  |
| 0.35 | COc1ccc(N2C(=O)CN(Cc3ccc(F)cc3[N+](=O)[O-])C2=S)cc1Cl |  |  |
| 0.313 | COc1ccc(N2C(=O)CN(Cc3ccc(F)c(F)c3)C2=S)cc1Cl |  |  |
| > 20 | O=C1CN(Cc2ccccc2)C(=S)N1c1cccc(Cl)c1 |  |  |
| 0.028 | COc1cc(N2C(=O)CN(Cc3ccc(F)c(F)c3)C2=S)ccc1N(C)C | > 50 |  |

| EC50 [1] [µM] | SMILES | CC50 [2] [µM] | other results |
| --- | --- | --- | --- |
| 1.55 | COc1ccc(N2C(=O)CN(Cc3ccc(C)cc3)C2=S)cc1Cl |  |  |
| 0.013 | CN(C)c1ccc(N2C(=O)CN(Cc3ccc(F)c(F)c3)C2=S)cc1Cl | > 50 |  |
| 0.107 | COc1cc(F)ccc1CN1CC(=O)N(c2ccc(OC)c(OC)c2)C1=S | > 50 |  |
| 0.011 | COc1cc(F)ccc1CN1CC(=O)N(c2ccc(N(C)C)c(Cl)c2)C1=S | 12.6 |  |
| 0.00115 | N=C(N)c1ccc(OCCCCCOc2ccc(C(=N)N)cc2)cc1 |  |  |
| 0.049 | COc1ccc(N2C(=O)CN(Cc3ccc(F)cc3)C2=S)cc1OC | > 50 |  |
| 3 | COc1ccc(N2C(=O)CN(Cc3cccnc3)C2=S)cc1Cl |  |  |
| > 10 | CC(C)c1ccc(N2C(=O)CN(Cc3ccccc3)C2=S)cc1 |  |  |
| > 10 | COc1ccc(N2C(=O)CN(Cc3ccccc3)C2=S)cc1 |  |  |
| 1.5 | CN(C)c1ccc(N2C(=O)CN(Cc3ccccc3)C2=S)cc1 |  |  |
| > 10 | COc1cccc(N2C(=O)CN(Cc3ccccc3)C2=S)c1 |  |  |
| 0.009 | O=C1CN(Cc2ccc(F)cc2Cl)C(=S)N1c1ccc(N2CCCC2)c(Cl)c1 | > 50 |  |
| 0.037 | COc1ccc(N2C(=O)CN(Cc3ccc(F)cc3C(F)(F)F)C2=S)cc1OC | > 50 |  |
| 0.924 | COc1ccc(N2C(=O)CN(Cc3ccc(F)cc3C(F)(F)F)C2=S)cc1Cl |  |  |
| > 10 | O=C1CN(Cc2ccccc2)C(=S)N1c1ccc(O)cc1 |  |  |
| > 10 | O=C1CN(Cc2ccccc2)C(=S)N1c1cc(C(F)(F)F)cc(C(F)(F)F)c1 |  |  |
| 0.013 | COc1cc(N2C(=O)CN(Cc3ccccc3)C2=S)ccc1N(C)C |  |  |
| > 10 | O=C1CN(Cc2ccccc2)C(=S)N1c1ccc(Cl)c(C(F)(F)F)c1 |  |  |
| > 20 | COC(=O)c1ccc(CN2CC(=O)N(c3ccc(OC)c(Cl)c3)C2=S)cc1 |  |  |
| 0.016 | CN(C)c1ccc(N2C(=O)CN(Cc3ccccc3)C2=S)cc1Cl |  |  |
| 0.161 | COc1ccc(N2C(=O)CN(Cc3ccccc3)C2=S)cc1OC |  |  |
| > 20 | COc1ccc(N2C(=O)CN(Cc3ccc(C(F)(F)F)cc3)C2=S)cc1Cl |  |  |
| 0.637 | COc1ccc(N2C(=O)CN(Cc3ccccc3)C2=S)c(OC)c1 |  |  |

| EC50 [1] [µM] | SMILES | CC50 [2] [µM] | other results |
| --- | --- | --- | --- |
| > 10 | O=C1CN(Cc2ccccc2)C(=S)N1c1ccc(F)c(Cl)c1 |  |  |
| > 10 | O=C(O)c1ccc(N2C(=O)CN(Cc3ccccc3)C2=S)cc1 |  |  |
| 0.853 | COc1ccc(N2C(=O)CN(Cc3ccc(Cl)cc3)C2=S)cc1Cl |  |  |
| > 10 | O=C1CN(Cc2ccccc2)C(=S)N1c1cc(Cl)ccc1F |  |  |
|  | CCN(CC)CCCC(C)Nc1c2ccc(Cl)cc2nc2ccc(OC)cc12 (centres undefined) [QUINACRINE] | 2.34 |  |
| 0.027 | O=C1CN(Cc2ccc(F)cc2)C(=S)N1c1ccc(N2CCCC2)c(Cl)c1 | > 50 |  |
| 0.028 | CN(C)c1ccc(N2C(=O)CN(Cc3ccc(F)cc3F)C2=S)cc1F | > 50 |  |
| 0.028 | COc1cc(N2C(=O)CN(Cc3ccc(F)cc3C(F)(F)F)C2=S)ccc1N(C)C | > 50 |  |
| 0.191 | COc1ccc(N2C(=O)CN(Cc3ccc(F)cc3OC)C2=S)cc1Cl |  |  |
| 0.044 | COc1cc(N2C(=O)CN(Cc3ccc(F)cc3[N+](=O)[O-])C2=S)ccc1N(C)C | > 50 |  |
| 0.007 | COc1cc(N2C(=O)CN(Cc3ccc(F)cc3)C2=S)ccc1N(C)C | > 50 |  |
| 0.015 | CN(C)c1ccc(N2C(=O)CN(Cc3ccc(F)cc3Cl)C2=S)cc1F | > 50 |  |
| > 20 | COc1ccc(CN2CC(=O)N(c3ccc(OC)c(Cl)c3)C2=S)cc1 |  |  |
| 0.431 | COc1ccc(N2C(=O)CN(Cc3ccccc3)C2=S)cc1N(C)C |  |  |
| 0.125 | CN(C)c1ccc(N2C(=O)CN(Cc3ccccc3)C2=S)cc1F |  |  |
| > 10 | COc1cc(N2C(=O)CN(Cc3ccccc3)C2=S)cc(OC)c1OC |  |  |
| 0.052 | COc1ccc(N2C(=O)CN(Cc3ccc(F)cc3)C2=S)cc1Cl |  |  |
| 0.063 | COc1ccc(N2C(=O)CN(Cc3ccc(F)cc3F)C2=S)cc1Cl |  |  |
| 0.011 | COc1cc(F)ccc1CN1CC(=O)N(c2ccc(N(C)C)c(OC)c2)C1=S | 39.6 |  |
| 0.019 | CN(C)c1ccc(N2C(=O)CN(Cc3ccc(F)cc3[N+](=O)[O-])C2=S)cc1Cl | > 50 |  |
| > 10 | O=C1CN(Cc2ccccc2)C(=S)N1c1ccc(F)cc1 |  |  |

| SMILES | EC50 [1] [µM] | CC50 [2] [µM] | other results |
| --- | --- | --- | --- |
| CN(C)c1ccc(N2C(=O)CN(Cc3ccc(F)cc3C(F)(F)F)C2=S)cc1Cl | 0.022 | > 50 |  |
| COc1cc(N2C(=O)CN(Cc3ccc(F)cc3Cl)C2=S)ccc1N(C)C | 0.0019 to 0.002 | > 50 | AUC [4]: 750 µmol·min/L; Activity [5]: 100%; BPR [6]: 1.68; Cmax [7]: 2500 nM; solubility [8]: 4.1 µM (≈ 1.67 µg/mL); IC50 [10]: 7.76 µM; PPB [3]: 96.3% |
